EBI2 block: EBI2 (human) antagonism | 360,000 compounds, 0.81% hits | inhibition, % at 5 µM | AID 651636 | EBI2 beta-arrestin recruitment, luminescence, 7a,25-OHC stimulated | P32249; in the data active = inhibition above about 38%;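 also: enzyme fragment complementation signal reports receptor beta-arrestin coupling in cells; 0% = agonist plus DMSO wells and 100% = wells without agonist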
CCR6 antag: antagonists of human CCR6 receptor; CHO-K1 CCR6 PathHunter beta-arrestin, luminescence, CCL20-stimulated; 340,000 compounds, 0.49% hits; P51684; AID 493098; inhibition, % at 20 µM;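 active = compounds whose inhibition of the agonist-driven luminescence signal at 20 µM reaches about 50%, limit read from the data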;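 also: cells stimulated with CCL20 at 14 nM final; plate controls were DMSO with CCL20 for no effect and DMSO without agonist for full effect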
APJ ag: activates the human apelin receptor APJ. CHO-K1 APJ PathHunter beta-arrestin, luminescence; 0% DMSO wells, 100% apelin. activation, % at 20 µM. 330,000 compounds, 0.11% hits. AID 2520;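 active = activation more than six SD over the plate average, tested at 20 µM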;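 also: 0% = DMSO alone and 100% = apelin-13 at 10 nM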
Target sequence (P35414 whole entry, looked up): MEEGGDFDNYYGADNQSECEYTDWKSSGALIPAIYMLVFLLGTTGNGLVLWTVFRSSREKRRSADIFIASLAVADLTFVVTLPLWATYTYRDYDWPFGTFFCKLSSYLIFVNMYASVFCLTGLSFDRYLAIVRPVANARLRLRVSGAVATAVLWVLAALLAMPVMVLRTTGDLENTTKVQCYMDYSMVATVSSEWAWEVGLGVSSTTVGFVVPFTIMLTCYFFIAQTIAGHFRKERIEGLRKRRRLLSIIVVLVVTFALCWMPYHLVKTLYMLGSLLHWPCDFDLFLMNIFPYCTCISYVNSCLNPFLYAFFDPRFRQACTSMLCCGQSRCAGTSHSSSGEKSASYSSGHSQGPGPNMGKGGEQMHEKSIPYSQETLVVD
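Assay system: engineered CHO-K1 APJ arrestin reporter cells; Amount: 1000 CHO-K1 reporter cells seeded per well; Dosing: one dose, 20 µM compound, 1% DMSO; Times: compound stimulation 90 min at 25 °C, detection 60 min; Measured by: luminescent beta-gal fragment complementation, chemiluminescent substrate; Read-out: APJ–arrestin association signal; Controls: DMSO vs Apelin-13 10 nM.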
CXCR6 inh: blocks human CXCR6 beta-arrestin recruitment | CHO-K1 PathHunter CXCR6 beta-arrestin, luminescence | inhibition, % at 20 µM | O00574 | 360,000 compounds, 0.36% hits; in the data active = inhibition above about 34%, passing the limit was not always enough;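 also: antagonist mode with CXCL16 agonist at 10 nM final; 0% = 10 nM CXCL16 with DMSO and 100% = unstimulated wells without agonist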
m5-HT2A agonist: activates the mouse 5-HT2A serotonin receptor. P35363. CHO-K1 mHTR2A beta-arrestin complementation, luminescence; percent of 30 µM serotonin response. activation, % at 7.6 µM. 360,000 compounds, 0.66% hits. AID 624169;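 active = activation above a run cutoff, the mean activation of all tested compounds plus 3 SD, cut at about 14% in these data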;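 also: 0% = plate median of compound wells and 100% = 30 µM serotonin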
APJ antag: blocks the human apelin receptor APJ; P35414; CHO-K1 APJ beta-arrestin complementation, luminescence; inhibition, % at 20 µM; 330,000 compounds, 0.32% hits; AID 2521;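 active = inhibition above about 40% at 20 µM, limit read from the data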;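 also: cells challenged with 10 nM apelin-13 agonist together with compound; plate controls were apelin-13 plus DMSO wells for no effect and DMSO wells lacking apelin-13 for full effect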
OPRM1 ag: activates human mu opioid receptor in HTR2A counterscreen | activation, % at 9.3 µM | shares compounds with m5-HT2A agonist | U2OS OPRM1 beta-arrestin PathHunter, luminescence; DMSO 0%, DAMGO 9.3 µM 100% | 2,300 compounds, 5.3% hits;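 active = mean activation above the mean of DMSO-only wells plus 3 SD, cut at about 0.5% in these data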
m5-HT2A ag conf: mouse HTR2A agonism confirmed | shares compounds with m5-HT2A agonist | CHO-K1 PathHunter beta-arrestin recruitment, luminescence; DMSO 0%, 30 µM serotonin 100% | activation, % at 7.6 µM | 2,300 compounds, 19% hits | AID 624381;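 active = mean activation across triplicates above the hit threshold derived in the original primary screen, cut at about 15% in these data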
Active calls of the source: *; . = no result given. In the library only some 2.1% were active in any assay of this set; here they are far more common.

SMILES | EBI2 block | CCR6 antag | APJ ag | CXCR6 inh | m5-HT2A agonist | APJ antag | OPRM1 ag | m5-HT2A ag conf
COc1ccccc1CN1CCN(C(=O)c2ccco2)CC1 | -6 | 7 | -1 | 12 | 30* | -8 | -1 | 92*
COc1cc(SC)ccc1C(=O)Nc1nccs1 | 6 | 2 | 2 | -3 | 3 | -2 | . | .
CC(C)Cc1cc(CNC(=O)C2CCC(=O)N(Cc3cccc(C(F)(F)F)c3)C2)on1 (configuration not stated) | -1 | 8 | -2 | 15 | 1 | -14 | . | .
Cn1nc(-c2ccc(Cl)cc2)c2cc(C(=O)N3CCCC3)sc21 | 5 | -25 | 4 | -5 | 22* | 5 | 0 | 3
Cc1ccc(CN2C(=O)C[C@@H](NC(=O)OCC3c4ccccc4-c4ccccc43)C/C=C\C2c2ccc(C)cc2)cc1 (some centres not stated) | 14 | 17 | . | 0 | -8 | . | . | .
CCn1c(CNC(=O)c2ccco2)nnc1SCC(=O)Nc1cc(C)c(C)cc1Br | 6 | -9 | 5 | -6 | 15* | 3 | 1.0* | 4
N#CC1c2ccccc2C=CN1C(=O)c1ccccc1 (configuration not stated) | -2 | 16 | -6 | 0 | 2 | 11 | . | .
CN1CCN(c2ccc(Cl)cc2NC(=O)c2ccc(=O)n(C)n2)CC1 | 14 | -5 | -4 | 4 | 18* | -11 | -1 | 1
O=C(O)c1cccc(Nc2nc3ccccc3nc2NS(=O)(=O)c2ccccc2)c1 | -5 | -4 | -4 | -5 | -4 | 8 | . | .
CCC(=O)N1CCc2cc(OC)c(OC)cc2C1COc1ccccc1OC (configuration not stated) | 4 | 13 | . | -13 | 1 | . | . | .
COc1ccc(-c2cc(C(=O)Nc3ccc(NC(C)=O)cc3)[nH]n2)c(C)c1 | -11 | . | . | -5 | 21* | . | -1 | -7
CCOC(=O)c1cccnc1SCC(=O)Nc1ccc(C)cc1 | 0 | 8 | -3 | 6 | 16* | 5 | -1 | -4
Cn1c(=O)c2c(SCC(=O)N3CCCc4ccccc43)nc(CC(C)(C)C)nc2n(C)c1=O | 20 | 27 | 3 | 2 | 6 | 15 | . | .
COCCn1cnnc1SCC(=O)Nc1sc2c(c1C#N)CCC2 | -7 | -3 | -3 | 5 | 17* | 1 | -1 | 0
O=C1c2cc(CO)cc(O)c2C(=O)c2c(O[C@@H]3OC(CO)[C@@H](O)[C@@H](O)[C@@H]3O)cccc21 (some centres not stated) | -22 | -5 | -4 | -2 | 7 | -176 | . | .
O=C(N/C(=C/c1ccc2c(c1)OCO2)C(=O)N1CCOCC1)c1cccs1 | -4 | -4 | 3 | -6 | -1 | 6 | . | .
CC(=O)C1=C(O)C(=O)OC1c1ccc(Cl)cc1 (configuration not stated) | -5 | 0 | 0 | 6 | 16* | 16 | 0 | 0
CCCN1CCC(=NNc2ccc(S(=O)(=O)N3CCOCC3)cc2[N+](=O)[O-])CC1 | 0 | 1 | 5 | 3 | 17* | -6 | 0 | 1
CCOCCn1c(SCC(=O)OCc2ccccc2)nc2c1c(=O)[nH]c(=O)n2C | -5 | 3 | -3 | -5 | 17* | 9 | 0 | 1
O=C(CSc1nc2[nH]ncc2c(=O)n1-c1ccccc1)NCc1cccs1 | 7 | 18 | -2 | -10 | -3 | -16 | . | .
Cc1nnsc1C(=O)N1CCC(C(=O)c2ccccc2)CC1 | -21 | 2 | 0 | -4 | -1 | 24 | . | .
Cn1c(=O)c2c(nc(Oc3ccccc3N)n2C)n(C)c1=O | 3 | -18 | 2 | -2 | 16* | 12 | 0 | -4
COc1ccc(NC(=O)Cc2nc3ccccc3[nH]2)cc1 | -52 | -7 | 3 | -11 | 85* | -37 | 0 | -2
CCC(c1nnnn1-c1ccc2c(c1)OCCO2)N1CCN(C/C=C/c2ccccc2)CC1 (configuration not stated) | 18 | . | . | -9 | 20* | . | -1 | 62*
COC(=O)c1cnc(Oc2ccc(NC(=O)NC(=O)c3c(OC)cccc3OC)cc2)cc1C(F)(F)F | -17 | 0 | -5 | -4 | -1 | 0 | . | .
CS(=O)(=O)NN1C(=O)c2ccccc2NC1c1ccccc1 (configuration not stated) | -2 | 8 | 3 | -6 | 4 | -4 | . | .
Cc1cc(OC(C)C(=O)N(Cc2ccco2)C2CCS(=O)(=O)C2)cc(C)c1Cl (configuration not stated) | 1 | 3 | -3 | 2 | 17* | -2 | -1 | -1
